Results from different studies.
Each line is one published result; the experiments were not run side by side.
Target: Macrophage-stimulating protein receptor (MST1R, Homo sapiens, UniProt Q04912)

O=C(c1ccc(Nc2ncc(Cl)c(-c3cc4ccccc4s3)n2)cc1)N1CCC(N2CCCC2)CC1 — remaining binding (binding; competition with immobilised ligand; 1 µM): 56%
N[C@@H]1CCN(c2nccc(-c3cnn4ncccc34)n2)C1 — remaining binding (binding; 1 µM): 100%
NS(=O)(=O)c1cc(NC(=O)Cc2ccccc2)ccc1Oc1cccc(Cl)c1 — remaining binding (cell-free assay; competition with immobilised ligand; 1 µM): 97%
O=C(c1ccc(Nc2nccc(-c3cc4ccccc4s3)n2)cc1)N1CCC(N2CCCC2)CC1 — remaining binding (binding; competition with immobilised ligand; 1 µM): 88%
c1ccc(N2CCN(Cc3nc4ccccc4[nH]3)CC2)nc1 — remaining binding (cell-free assay; competition with immobilised ligand; 1 µM): 100%
COc1ncc2cc3ccccc3nc2c1C#N — remaining binding (cell-free assay; competition with immobilised ligand; 5 µM): 100%
CS(=O)(=O)c1cc(C2(NC(=O)c3cncc4c3cnn4-c3ccc(F)cc3)CC2)ccn1 — remaining binding (cell-free assay; competition with immobilised ligand; 1 µM): 83%
CN(c1nccc(-c2cnn3ncccc23)n1)C1CC1 — remaining binding (binding; 1 µM): 100%
CCN1CCN(Cc2ccc(C(=O)Nc3ccc(C)c(Oc4ccc5c(c4)CC(=O)N5)c3)cc2C(F)(F)F)CC1 — remaining binding (binding; competition with immobilised ligand; 1 µM): 88%
COc1cnc(Nc2cccc(S(N)(=O)=O)c2)nc1N1CCN(c2ccccc2)C(=O)C1 — remaining binding (binding; competition with immobilised ligand; 1 µM): 100%
CNC(=O)c1ccc(Nc2ncc(C(F)(F)F)c(NCc3nccnc3N(C)S(C)(=O)=O)n2)cc1 — remaining binding (cell-free assay; competition with immobilised ligand; 0.1 µM): 100%
Nc1ncc2c(n1)-c1c([nH]c3ccc(C#CC4CC4)cc13)CCCC2 — remaining binding (binding; competition with immobilised ligand; 1 µM): 100%
O=C(Nc1cccnn1)N1CC(C/C=C/c2cncc(Oc3ccc(C(F)(F)F)cn3)n2)C1 — remaining binding (cell-free assay; competition with immobilised ligand; 1 µM): 100%
C[C@H]1CCN(c2nccc(-c3cnn4ncccc34)n2)C1 — remaining binding (binding; 1 µM): 93%
Cc1cnc(Nc2ccc(C(=O)N3CCC(N4CCCC4)CC3)cc2)nc1-c1cc2ccccc2s1 — remaining binding (binding; competition with immobilised ligand; 1 µM): 83%
CN(CCCC(F)(F)F)c1nccc(-c2cnn3ncccc23)n1 — remaining binding (binding; 1 µM): 100%
O=C(NCC1CCOCC1)c1n[nH]cc1NC(=O)c1c(F)cccc1F — remaining binding (binding; competition with immobilised ligand; 1 µM): 100%
CN(C)c1nccc(-c2cnc3ncccn23)n1 — remaining binding (binding; 1 µM): 98%
C[C@@H]1CN(c2cc(-c3n[nH]c4ccc(OC5(C)CC5)cc34)ncn2)C[C@H](C)O1 — remaining binding (cell-free assay; competition with immobilised ligand; 0.1 µM): 100%
CN(C)c1nccc(-c2cnn3ncccc23)n1 — remaining binding (binding; 1 µM): 100%
CNC(=O)[C@@H]1CC[C@@H](n2c(-c3ccc4cnccc4c3)nc3ccc(C(=O)NCc4cccc(C(N)=O)c4)cc32)C1 — remaining binding (binding; competition with immobilised ligand; 1 µM): 87%
